Assay outcomes: PubChem BioAssay, several laboratories
Shown are actives, neighbours in structure and some others; about 5.4% of the full set was active somewhere.
PLAP activator – PLAP enzyme activators, biochemical, luminescence, HTS | Alkaline phosphatase, placental type (Homo sapiens), P05187 | purified PLAP enzyme, luminescent substrate read-out; active compounds read high | activation fold at 20 µM | actives 1.2% (n = 96,000) | AID 696, 2007; in the data active means activation fold above about 2
tolC growth inh – growth inhibitors of E. coli tolC mutant, primary screen, strain BW25113 ΔtolC::kan, 384-well; actives 2.2% (n = 65,000); OD615; growth inhibition, % at 10 µM (by protocol);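 active means growth inhibition at or above a cutoff equal to the mean over every tested compound plus 3 SD, cut at about 60% in these data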;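 further: growth measured after 20 h incubation at 37 °C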
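Test system – E. coli BW25113 ΔtolC::kan, tolC deletion mutant strain · Detection – OD at 615 nm · Buffer or medium – LB with kanamycin 50 µg/mL · Times – 20 h compound exposure of bacteria at 37 °C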
Ecoli WT expand – growth inhibitors of wild-type E. coli, primary screen, strain BW25113, expanded library, OD600 | growth inhibition, % at 100 µM | actives 0.15% (n = 98,000) | OD600 absorbance;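 active means growth inhibition above about 50% at one test dose, limit read from the data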;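 further: growth measured after 20 h incubation at 37 °C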
HePTP inhibitor – inhibitors of human HePTP phosphatase, primary screen, biochemical, absorbance, leukemia target; recombinant HePTP phosphatase activity, OD absorbance; actives 0.64% (n = 110,000); Tyrosine-protein phosphatase non-receptor type 7 (Homo sapiens), P35236; inhibition, % at 20 µM; in the data active means inhibition above about 50%;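 further: plate controls were vehicle for no effect and reference inhibitor for full effect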
Target sequence (P35236 whole entry, looked up): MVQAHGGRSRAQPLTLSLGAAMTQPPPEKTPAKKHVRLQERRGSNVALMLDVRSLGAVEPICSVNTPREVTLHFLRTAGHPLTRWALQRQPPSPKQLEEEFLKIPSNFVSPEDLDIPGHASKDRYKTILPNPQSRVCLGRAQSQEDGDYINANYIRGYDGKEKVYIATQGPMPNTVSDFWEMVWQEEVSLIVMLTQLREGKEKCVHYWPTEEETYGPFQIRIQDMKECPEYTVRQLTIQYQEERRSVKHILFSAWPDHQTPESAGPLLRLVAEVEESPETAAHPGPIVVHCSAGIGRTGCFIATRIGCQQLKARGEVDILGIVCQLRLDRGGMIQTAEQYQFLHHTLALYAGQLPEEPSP
PostGolgi ctrl – growth inhibition of yeast control strain, primary screen, counter-screen for post-Golgi transport modulator project. inhibition, % at 10 µM. actives 5% (n = 98,000). efflux-deficient yeast background strain, growth absorbance A615, 16 h. AID 738, 2007
PostGolgi yeast – phenotypic screen on post-Golgi transport, primary screen | post-Golgi transport phenotypic cell assay | inhibition, % at 10 µM | actives 0.9% (n = 98,000);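 further: yeast cells grown in 1536-well plates; yeast grown about 18 h at 30C before absorbance read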
Active calls of the source: *. Unless noted, no stated cut-off is given here; in the data, active means inhibition above about 30%; inactive means the rest.

`CC(=O)N1CCC2(CC1)C(C#N)=C(N)Oc1n[nH]c(CSc3ccc(C)cc3)c12` gave PLAP activator 2*, tolC growth inh 16.6, Ecoli WT expand 5.0, HePTP inhibitor 4.0, PostGolgi ctrl 5.0 and PostGolgi yeast -0.7.
`COc1ccc(-c2csc(/C(C#N)=C\c3ccc(C)s3)n2)cc1` gave HePTP inhibitor -2.6.
`COc1ccc(C(=O)Nc2ccccc2C(=O)NCCC(=O)NCc2ccco2)cc1` gave HePTP inhibitor 9.4.
CCCCCCCCNc1ncnc2ccccc12 was read as PLAP activator 10.5, Ecoli WT expand 43.0, PostGolgi ctrl 9.3 and PostGolgi yeast 44.1*.
Screening Nc1nc(SCc2ccc(Cl)cc2)ns1 returned PLAP activator 0.9, tolC growth inh 22.9, Ecoli WT expand 24.0, HePTP inhibitor 11.6, PostGolgi ctrl 43.8* and PostGolgi yeast -2.0.
Cc1cc(C(=O)CSc2nc3ccc(Cl)cc3[nH]2)c(C)n1CC1CCCO1 (stereo not given) was read as PLAP activator 1.9, Ecoli WT expand -8.0, PostGolgi ctrl 9.7 and PostGolgi yeast 0.9.
Screening O=C(Nc1ccccc1)Nc1cccc(Cl)c1Cl returned HePTP inhibitor -3.3.
Screening CC(C)c1nnc(NC(=O)C2CCN(c3nc4ccccc4s3)CC2)s1 returned PLAP activator 1.1, tolC growth inh -10.6, Ecoli WT expand -6.0, HePTP inhibitor 9.9, PostGolgi ctrl 33.6* and PostGolgi yeast 5.3.
For CC(C)(C)C1CCc2c(sc(NC(=O)C3CCCO3)c2C(N)=O)C1 (stereo not given) the results were PLAP activator 1.4, Ecoli WT expand 8.0, HePTP inhibitor -7.9, PostGolgi ctrl 59.9* and PostGolgi yeast 3.7.
Screening CCOc1c(Br)cc(CNc2ncn[nH]2)cc1OC returned PLAP activator 1.7, tolC growth inh -0.7, Ecoli WT expand 2.0, HePTP inhibitor 7.0, PostGolgi ctrl 3.9 and PostGolgi yeast 11.4.
`Cc1ccc(-c2noc(CN3CCCCC3)n2)cc1` gave PLAP activator 1, Ecoli WT expand 11.0, PostGolgi ctrl 0.5 and PostGolgi yeast -2.8.
For Cc1ccc(-n2[nH]c(=O)c(/C=C3\C=Nc4ccccc43)c2O)cc1 the results were HePTP inhibitor 94.1*.
For COC(=O)C1=C(CN2CCc3ccccc32)NC(=O)NC1c1cc(C)ccc1C (stereo not given) the results were PLAP activator 1, tolC growth inh 45.4, Ecoli WT expand -1.0, HePTP inhibitor 0.7, PostGolgi ctrl 31.9* and PostGolgi yeast -9.8.
For C=CCSc1nc2ccccc2n1C(=O)/C=C/c1ccc(OC)c(OC)c1 the results were PLAP activator 1.1, Ecoli WT expand -2.0, PostGolgi ctrl 0.6 and PostGolgi yeast -2.2.
Cc1nn(-c2ccccc2)c2sc(C(=O)N(CC(=O)NC(C)(C)C)Cc3ccco3)cc12 was read as PLAP activator 1.4, tolC growth inh 74.9*, Ecoli WT expand -9.0, HePTP inhibitor 4.7, PostGolgi ctrl 14.7 and PostGolgi yeast 5.7.
COc1ccc2nc(NC(=O)C3COc4ccccc4O3)sc2c1 (stereo not given) was read as PLAP activator 1.2, tolC growth inh 93.0*, Ecoli WT expand -9.0, HePTP inhibitor 5.6, PostGolgi ctrl 35.6* and PostGolgi yeast 4.2.
O=C1C2=C(Nc3ccccc3SC2c2ccc3c(c2)OCO3)c2ccccc21 (stereo not given) was read as HePTP inhibitor 4.7.
Screening CSc1nc2ccc(N3C(=O)c4ccccc4C3=O)cc2s1 returned HePTP inhibitor -2.6.
For Cn1c(=O)n(CCc2ccccc2)c(=O)c2c1nc1n2CCCN1Cc1ccccc1 the results were PLAP activator 1.1, tolC growth inh 25.9, Ecoli WT expand -16.0, HePTP inhibitor 5.7, PostGolgi ctrl 12.7 and PostGolgi yeast 4.9.
S=c1[nH]nc(C23CC4CC(CC(C4)C2)C3)n1Cc1ccco1 was read as PLAP activator 1.5, tolC growth inh 33.9, Ecoli WT expand 1.0, HePTP inhibitor 5.0, PostGolgi ctrl 44.9* and PostGolgi yeast 2.5.
`O=c1c2ccccc2n(Cc2ccc(F)cc2)c(=O)n1C1CCCC1` gave PLAP activator 0.7, tolC growth inh 75.6*, Ecoli WT expand -11.0, HePTP inhibitor -0.4, PostGolgi ctrl 14.0 and PostGolgi yeast 8.7.
For CCOC(=O)c1c(NC(=O)C(F)(OC)C(F)(F)F)sc(C(=O)N2CCCCC2)c1C (stereo not given) the results were PLAP activator 1.2, tolC growth inh 77.7*, Ecoli WT expand -9.0, HePTP inhibitor 10.9, PostGolgi ctrl 11.5 and PostGolgi yeast -14.1.
`CCOC(=O)C1CCN(C(c2ccc(OC)c(OC)c2)c2sc3nc(C)nn3c2O)CC1` (stereo not given) gave PLAP activator 1.4, tolC growth inh 4.0, Ecoli WT expand 8.0, HePTP inhibitor -0.6, PostGolgi ctrl -0.8 and PostGolgi yeast -0.5.
CCOc1cc(/C=c2\sc3nc4ccccc4n3c2=O)ccc1OCCOc1ccc(Br)cc1 was read as HePTP inhibitor 2.5.
For Cc1ccc(C2C3=C(CC(C)(C)CC3=O)N(CCN3CCOCC3)C3=C2C(=O)CC(C)(C)C3)cc1 the results were PLAP activator 2.1*, tolC growth inh 1.4, Ecoli WT expand 6.0, HePTP inhibitor -1.4, PostGolgi ctrl 10.4 and PostGolgi yeast -3.7.
COc1cccc(-c2nnc3n2N=C(c2cc(OC)ccc2OC)CS3)c1 was read as PLAP activator 1, Ecoli WT expand -8.0, HePTP inhibitor -0.7, PostGolgi ctrl 36.8* and PostGolgi yeast 7.5.
Screening Cc1cc(/C=N/n2cnnc2)c(C)n1-c1ccc(OCc2ccc(Cl)cc2)cc1 returned PLAP activator 1.1, Ecoli WT expand -8.0, PostGolgi ctrl 77.6* and PostGolgi yeast 10.8.
For Cc1cccc(NC(=O)c2ccccc2C(=O)O)c1 the results were PLAP activator 0.9, tolC growth inh -1.2, Ecoli WT expand 1.0, HePTP inhibitor 10.7, PostGolgi ctrl 0.9 and PostGolgi yeast -1.6.
`COC(=O)c1c(N)sc(C)c1-c1ccccc1` gave HePTP inhibitor 8.1.
For CCC(=O)c1ccc(OCC(O)CN2CCCCC2)cc1 (stereo not given) the results were PLAP activator 0.8, Ecoli WT expand 9.0, PostGolgi ctrl -8.8 and PostGolgi yeast -2.5.
Screening Brc1ccc(OCc2ccccc2)c(CNCc2ccncc2)c1 returned PLAP activator 1.3, Ecoli WT expand 13.0, PostGolgi ctrl 94.9* and PostGolgi yeast 101.3*.
CCN1C(=O)/C(=C\c2cc(Cl)c(OCc3ccccc3F)c(OC)c2)SC1=S was read as HePTP inhibitor 3.6.
Screening O=C1c2ccccc2C(=Nc2cc([N+](=O)[O-])ccc2O)C1c1ccc2ccccc2c1 (stereo not given) returned HePTP inhibitor -7.1.
For COc1ccc(/C(N)=N/OC(=O)c2cccc(Br)c2)cc1OC the results were HePTP inhibitor -4.4.
Cc1cn(C2CC(O)C(CO)O2)c(=O)n(C)c1=O (stereo not given) was read as HePTP inhibitor -1.2.
Cc1ccc(SCc2[nH]nc3c2C2(C(=O)Nc4ccc(F)cc42)C(C#N)=C(N)O3)cc1 (stereo not given) was read as PLAP activator 2*, Ecoli WT expand -1.0, PostGolgi ctrl -4.5 and PostGolgi yeast -6.5.
O=C(Nc1ccccc1C(=O)NCc1ccccc1)c1ccccc1Cl was read as HePTP inhibitor 8.0.
